In the M2OR odorant receptor database:

Tests used:
Details in all cases: stereoisomer not certain
[1] = target: OR5G3 (Homo sapiens) (UniProt P0C626)
Outline: (§1)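 Whether a receptor–molecule pair is responsive (active) rests on the original authors' judgment that its measured signal was statistically different from baseline. Pairs without that judgment are non-responsive (inactive). Sources used varied assay methods, commonly transient luciferase assays in mammalian cell lines.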

[2] = target: OR5H14 (Homo sapiens) (UniProt A6NHG9)
Outline: as §1

[3] = target: OR5H15 (Homo sapiens) (UniProt A6NDH6)
Outline: as §1

[4] = system: OR5H2
Outline: as §1

[5] = target: OR5H6 (Homo sapiens) (UniProt Q8NGV6)
Outline: as §1

[6] = target: OR5H8 (Homo sapiens) (UniProt P0DN80)
Outline: as §1

[7] = target: OR5I1 (Homo sapiens) (UniProt Q13606)
Outline: as §1

[8] = target: OR5J2 (Homo sapiens) (UniProt Q8NH18)
Outline: as §1

[9] = target: OR5K2 (Homo sapiens) (UniProt Q8NHB8)
Outline: as §1

[10] = target: OR5K3 (Homo sapiens) (UniProt A6NET4)
Outline: as §1

[11] = target: OR5K4 (Homo sapiens) (UniProt A6NMS3)
Outline: as §1

[12] = target: OR5L1 (Homo sapiens) (UniProt Q8NGL2)
Outline: as §1

[13] = target: OR5M1 (Homo sapiens) (UniProt Q8NGP8)
Outline: as §1

[14] = target: OR5H1 (Homo sapiens) (UniProt A6NKK0)
Outline: as §1

[15] = system: OR5H1 F17L A30T H56Q
Outline: as §1

[16] = system: OR5H1 T181N
Outline: as §1

[17] = system: OR5H1
Outline: as §1

[18] = system: OR5K2 L197M
Outline: as §1

[19] = target: OR5L2 (Homo sapiens) (UniProt Q8NGL0)
Outline: as §1

Measured: odorant receptor agonist call;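 further: active if original authors judged signal statistically different from baseline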

OR5I1 (Homo sapiens), sequence (Q13606 whole entry): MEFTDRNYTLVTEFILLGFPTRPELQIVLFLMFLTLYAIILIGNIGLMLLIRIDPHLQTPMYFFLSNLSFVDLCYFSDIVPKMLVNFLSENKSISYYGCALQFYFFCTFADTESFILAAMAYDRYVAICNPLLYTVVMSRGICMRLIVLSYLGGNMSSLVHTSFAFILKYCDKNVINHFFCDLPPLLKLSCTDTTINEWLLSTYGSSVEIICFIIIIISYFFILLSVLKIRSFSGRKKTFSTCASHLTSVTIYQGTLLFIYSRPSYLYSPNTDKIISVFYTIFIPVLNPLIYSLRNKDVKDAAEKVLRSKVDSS
OR5H6 (Homo sapiens), sequence (Q8NGV6 whole entry): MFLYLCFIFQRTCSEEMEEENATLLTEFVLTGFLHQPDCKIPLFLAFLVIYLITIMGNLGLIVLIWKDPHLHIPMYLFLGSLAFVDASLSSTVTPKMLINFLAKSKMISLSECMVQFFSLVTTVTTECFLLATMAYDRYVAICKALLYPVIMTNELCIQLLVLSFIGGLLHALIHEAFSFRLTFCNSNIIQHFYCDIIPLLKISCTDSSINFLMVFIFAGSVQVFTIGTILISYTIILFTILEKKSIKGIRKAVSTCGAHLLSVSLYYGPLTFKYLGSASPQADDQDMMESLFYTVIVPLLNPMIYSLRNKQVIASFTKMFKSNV
OR5H15 (Homo sapiens), sequence (A6NDH6 whole entry): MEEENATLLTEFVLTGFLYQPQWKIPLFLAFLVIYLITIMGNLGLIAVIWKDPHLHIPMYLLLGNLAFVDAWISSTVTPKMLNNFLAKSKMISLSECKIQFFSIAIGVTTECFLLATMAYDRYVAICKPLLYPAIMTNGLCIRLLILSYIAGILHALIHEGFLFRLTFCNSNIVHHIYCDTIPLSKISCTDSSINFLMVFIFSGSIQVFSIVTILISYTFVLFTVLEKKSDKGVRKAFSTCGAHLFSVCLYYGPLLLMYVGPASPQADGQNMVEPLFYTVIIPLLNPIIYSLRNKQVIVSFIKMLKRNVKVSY
OR5K4 (Homo sapiens), sequence (A6NMS3 whole entry): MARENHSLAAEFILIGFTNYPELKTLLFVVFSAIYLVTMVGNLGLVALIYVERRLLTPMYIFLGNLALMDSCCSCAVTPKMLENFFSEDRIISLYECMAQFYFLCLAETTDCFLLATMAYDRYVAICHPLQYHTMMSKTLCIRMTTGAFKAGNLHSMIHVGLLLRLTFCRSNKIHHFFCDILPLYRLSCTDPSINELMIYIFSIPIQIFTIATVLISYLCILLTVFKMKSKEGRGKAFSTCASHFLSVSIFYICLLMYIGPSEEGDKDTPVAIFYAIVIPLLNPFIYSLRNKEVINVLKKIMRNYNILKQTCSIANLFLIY
OR5M1 (Homo sapiens), sequence (Q8NGP8 whole entry): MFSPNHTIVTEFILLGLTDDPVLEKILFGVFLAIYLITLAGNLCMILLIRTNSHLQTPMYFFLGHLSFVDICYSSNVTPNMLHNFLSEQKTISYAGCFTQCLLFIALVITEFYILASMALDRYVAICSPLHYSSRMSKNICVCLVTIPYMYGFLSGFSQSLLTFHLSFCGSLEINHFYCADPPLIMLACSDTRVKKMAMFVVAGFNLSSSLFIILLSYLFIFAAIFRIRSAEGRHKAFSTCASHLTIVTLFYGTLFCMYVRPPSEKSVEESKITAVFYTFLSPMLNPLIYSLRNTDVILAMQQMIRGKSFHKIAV
OR5K3 (Homo sapiens), sequence (A6NET4 whole entry): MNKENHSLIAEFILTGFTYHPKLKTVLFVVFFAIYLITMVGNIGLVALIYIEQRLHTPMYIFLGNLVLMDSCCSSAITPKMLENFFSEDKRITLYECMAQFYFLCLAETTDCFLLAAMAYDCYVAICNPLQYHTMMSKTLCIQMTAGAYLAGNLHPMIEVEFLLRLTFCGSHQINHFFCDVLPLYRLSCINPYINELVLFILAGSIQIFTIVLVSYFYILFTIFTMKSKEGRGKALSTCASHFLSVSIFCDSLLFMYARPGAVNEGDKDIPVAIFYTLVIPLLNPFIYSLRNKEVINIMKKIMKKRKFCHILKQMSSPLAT
OR5K2 (Homo sapiens), sequence (Q8NHB8 whole entry): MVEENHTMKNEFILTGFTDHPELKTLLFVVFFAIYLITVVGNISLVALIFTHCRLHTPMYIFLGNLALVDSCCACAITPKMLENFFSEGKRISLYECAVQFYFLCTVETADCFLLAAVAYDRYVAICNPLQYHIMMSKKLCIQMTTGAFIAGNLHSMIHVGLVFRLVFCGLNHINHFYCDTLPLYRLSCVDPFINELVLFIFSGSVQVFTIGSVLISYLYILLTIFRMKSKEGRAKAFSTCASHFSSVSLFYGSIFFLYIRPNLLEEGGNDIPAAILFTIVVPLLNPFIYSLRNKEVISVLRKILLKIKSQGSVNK
OR5L1 (Homo sapiens), sequence (Q8NGL2 whole entry): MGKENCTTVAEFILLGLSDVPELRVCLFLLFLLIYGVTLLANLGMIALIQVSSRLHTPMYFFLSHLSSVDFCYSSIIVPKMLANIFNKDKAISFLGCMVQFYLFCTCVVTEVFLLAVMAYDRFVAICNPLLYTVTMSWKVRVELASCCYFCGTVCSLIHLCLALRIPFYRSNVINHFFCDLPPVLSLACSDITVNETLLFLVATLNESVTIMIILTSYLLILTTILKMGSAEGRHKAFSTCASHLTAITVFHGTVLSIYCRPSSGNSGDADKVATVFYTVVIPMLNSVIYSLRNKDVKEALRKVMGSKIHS
OR5H2, sequence (as listed by the source): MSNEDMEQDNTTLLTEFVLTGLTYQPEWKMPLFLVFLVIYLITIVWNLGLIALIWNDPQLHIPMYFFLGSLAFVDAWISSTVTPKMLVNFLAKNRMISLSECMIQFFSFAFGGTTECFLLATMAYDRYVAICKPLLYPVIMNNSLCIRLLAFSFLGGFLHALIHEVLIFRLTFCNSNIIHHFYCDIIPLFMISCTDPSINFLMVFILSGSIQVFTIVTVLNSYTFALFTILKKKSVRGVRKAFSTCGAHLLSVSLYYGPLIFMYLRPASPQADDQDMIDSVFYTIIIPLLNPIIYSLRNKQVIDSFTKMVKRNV
OR5H14 (Homo sapiens), sequence (A6NHG9 whole entry): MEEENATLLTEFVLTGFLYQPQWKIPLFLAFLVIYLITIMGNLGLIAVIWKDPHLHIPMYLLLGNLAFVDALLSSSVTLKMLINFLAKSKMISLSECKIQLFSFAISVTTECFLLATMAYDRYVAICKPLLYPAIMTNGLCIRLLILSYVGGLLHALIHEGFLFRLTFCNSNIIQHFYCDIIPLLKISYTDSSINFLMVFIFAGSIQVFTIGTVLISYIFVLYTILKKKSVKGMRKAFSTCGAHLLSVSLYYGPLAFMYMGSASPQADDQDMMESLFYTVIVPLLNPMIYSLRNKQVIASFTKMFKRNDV
OR5J2 (Homo sapiens), sequence (Q8NH18 whole entry): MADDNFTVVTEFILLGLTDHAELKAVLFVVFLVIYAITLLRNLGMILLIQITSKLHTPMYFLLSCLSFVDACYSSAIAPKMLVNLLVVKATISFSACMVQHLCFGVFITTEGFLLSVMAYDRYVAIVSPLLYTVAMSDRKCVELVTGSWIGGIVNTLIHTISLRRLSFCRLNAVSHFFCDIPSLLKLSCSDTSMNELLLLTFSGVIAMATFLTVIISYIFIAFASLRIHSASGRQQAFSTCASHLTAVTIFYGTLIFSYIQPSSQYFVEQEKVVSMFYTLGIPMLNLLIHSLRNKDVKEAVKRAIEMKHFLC
OR5H8 (Homo sapiens), sequence (P0DN80 whole entry): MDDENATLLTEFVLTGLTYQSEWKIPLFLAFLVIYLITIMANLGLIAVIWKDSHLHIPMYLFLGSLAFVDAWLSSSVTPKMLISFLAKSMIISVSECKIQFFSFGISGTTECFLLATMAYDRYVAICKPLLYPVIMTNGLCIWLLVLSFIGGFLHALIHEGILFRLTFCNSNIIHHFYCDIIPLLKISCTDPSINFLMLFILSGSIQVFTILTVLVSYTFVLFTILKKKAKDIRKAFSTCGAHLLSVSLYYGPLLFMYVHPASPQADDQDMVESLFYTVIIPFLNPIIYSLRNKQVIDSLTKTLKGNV
OR5K2 L197M, sequence (as listed by the source, stated change not applied): as the sequence (Q8NHB8 whole entry) above, with L197M counted along it
OR5L2 (Homo sapiens), sequence (Q8NGL0 whole entry): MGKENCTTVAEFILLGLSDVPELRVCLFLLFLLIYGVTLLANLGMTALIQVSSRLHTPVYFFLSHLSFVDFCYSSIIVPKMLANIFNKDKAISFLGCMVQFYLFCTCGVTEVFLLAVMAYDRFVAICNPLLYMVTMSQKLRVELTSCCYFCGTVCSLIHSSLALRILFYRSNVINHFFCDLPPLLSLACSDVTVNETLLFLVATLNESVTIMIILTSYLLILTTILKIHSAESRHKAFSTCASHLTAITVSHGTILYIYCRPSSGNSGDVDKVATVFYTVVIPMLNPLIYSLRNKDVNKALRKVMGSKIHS
OR5G3 (Homo sapiens), sequence (P0C626 whole entry): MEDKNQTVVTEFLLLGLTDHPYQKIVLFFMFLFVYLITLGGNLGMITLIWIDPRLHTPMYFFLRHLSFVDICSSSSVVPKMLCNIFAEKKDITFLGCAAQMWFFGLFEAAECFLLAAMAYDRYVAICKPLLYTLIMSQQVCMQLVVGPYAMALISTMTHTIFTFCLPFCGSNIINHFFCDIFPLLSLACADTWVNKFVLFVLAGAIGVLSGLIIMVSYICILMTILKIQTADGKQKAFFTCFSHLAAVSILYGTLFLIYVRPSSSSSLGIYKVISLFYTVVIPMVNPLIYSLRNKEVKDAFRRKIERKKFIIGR

Cc1c([N+](=O)[O-])c(C)c([N+](=O)[O-])c(C(C)(C)C)c1[N+](=O)[O-]
inactive: [1] | [2] | [3] | [4] | [5] | [6] | [7] | [8] | [9] | [10] | [11] | [12] | [13]

C=CCOC(=O)Cc1ccccc1
inactive: [14] | [15] | [16] | [2] | [3] | [17] | [4] | [5] | [7] | [8] | [9] | [18] | [10] | [11] | [12] | [19] | [13]
